An excerpt weighted towards active compounds, which were near 2% of everything screened.
Ecoli rRNA inh: inhibitors of bacterial rRNA selective over humanized ribosomes. E. coli WT GFP vs humanized-ribosome RFP mutants, fluorescence, 24 h; stronger effect = lower value; DMSO median 0, no signal -100. GFP signal change (wild-type ribosome), % (test concentration not listed). hit rate 1.6% among 350,000;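 active means significant combined selectivity score with lowered wild-type GFP, culture density cut under 30%, mutant RFP and density less affected; inactive means any of these conditions unmet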
E-sel inducer: E-selectin induction on HUVECs | P16581 | HUVEC E-selectin immunofluorescence imaging; normalized: neutral wells 0, TNF-alpha wells 100 | activation, % at 7.58 µM | hit rate 0.37% among 260,000 | AID 686992;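 active means mean E-selectin-positive cell signal at least 10% of the positive control, reached in at least 60% of replicates, without over 20% cell loss; inconclusive means no rule given, readout overlaps actives, possibly toxicity-flagged; inactive means the rest, including those meeting only one limit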
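System: HUVEC, human umbilical vein endothelial cells; quantity: 3,000 cells/well; buffer or medium: EGM-2 medium, gelatin-coated wells; dosing: single-point compound dose; detection: immunofluorescence imaging; evaluation: % PE-positive cells; benchmarks: TNF-alpha, DMSO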
RAD54 inh: RAD54 (human) branch migration inhibition | Q92698 | RAD54 Holliday junction branch migration, FAM/BHQ fluorescence | inhibition, % at 10.4 µM | hit rate 0.14% among 360,000 | AID 602329;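 active means mean normalized replicate activity at least 40 and at least half of replicates scoring 40 or more; inconclusive means only one of the two criteria met; inactive means mean below 40 and under half of replicates reaching 40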;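 further: inhibitors cause a drop in the FAM fluorescence signal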
Target sequence (Q92698 whole entry, looked up): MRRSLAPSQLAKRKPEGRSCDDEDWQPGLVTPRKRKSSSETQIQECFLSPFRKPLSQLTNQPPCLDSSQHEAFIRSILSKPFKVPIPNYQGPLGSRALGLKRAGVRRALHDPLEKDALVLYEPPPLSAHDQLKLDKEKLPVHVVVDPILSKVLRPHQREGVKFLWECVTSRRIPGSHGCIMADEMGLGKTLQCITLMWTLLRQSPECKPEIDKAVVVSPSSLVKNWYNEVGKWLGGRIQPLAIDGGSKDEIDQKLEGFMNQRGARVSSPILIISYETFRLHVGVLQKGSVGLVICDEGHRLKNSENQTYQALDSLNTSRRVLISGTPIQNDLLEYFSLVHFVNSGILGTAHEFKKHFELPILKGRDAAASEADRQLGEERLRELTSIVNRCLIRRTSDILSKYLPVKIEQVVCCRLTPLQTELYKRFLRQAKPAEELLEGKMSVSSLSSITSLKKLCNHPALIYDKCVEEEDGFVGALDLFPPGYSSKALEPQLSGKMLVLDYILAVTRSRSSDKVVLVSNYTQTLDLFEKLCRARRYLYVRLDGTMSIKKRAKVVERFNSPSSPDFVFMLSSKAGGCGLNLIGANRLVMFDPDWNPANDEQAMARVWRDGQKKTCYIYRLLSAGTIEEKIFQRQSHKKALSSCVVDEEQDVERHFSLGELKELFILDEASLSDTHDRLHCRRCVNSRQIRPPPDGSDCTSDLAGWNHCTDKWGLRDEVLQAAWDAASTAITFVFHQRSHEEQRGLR
RAD52 inh: inhibitors of human RAD52 DNA annealing; P43351; recombinant RAD52 DNA annealing, FRET fluorescence; inhibition, % at 18.7 µM; hit rate 0.46% among 360,000; AID 651710;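 active means every replicate showing at least 50% inhibition; inconclusive means mean inhibition at least 50% but not in every replicate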
PglD inh: PglD (C. jejuni) enzyme inhibition; purified PglD enzyme, DTNB colorimetric CoA detection; inhibition, % at 12.5 µM; hit rate 0.098% among 360,000; AID 602405; in the data active means inhibition above about 16%, passing the limit was not always enough; inconclusive means no clear call, values can overlap the other calls
Xi reactivation: reactivates the inactive X chromosome in mouse fibroblasts | XiGFP mouse fibroblasts, % GFP-positive cells imaging, 3 d; cells co-treated with 5-aza-dC sensitizer; scaled so ellipticine positive control = 100% | activation, % at 7.58 µM | hit rate 0.055% among 360,000 | AID 743238;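 active means mean normalized replicate activation at least 10% and every replicate at or above 10%; inconclusive means only one of the two criteria met; inactive means mean below 10% and not all replicates reach 10%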
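System: 68-5-11 XiGFP fibroblast line; Timing: 3 days compound exposure; Compound dosing: one concentration, pinned; Benchmarks: positive control ellipticine, 6 µM final; Buffer or medium: DMEM containing 5-aza-dC.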
DNA binder FP: counter-screen for RAD52 inhibitors: DNA binding compounds | shares compounds with RAD52 inh | Salmon sperm DNA/acridine orange FP displacement | AC50, µM | hit rate 8% among 1,000;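 active means fitted half-maximal concentration for signal loss at or below twice the highest dose tested, in every separate run, actives reach about 64 µM in these data; inconclusive means runs disagree, or flat partial signal loss, or poor fit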
Large screens that a line does not name were inactive (follow-up assays come after a bar, where shown).

NCCCCc1ccc2ccc3cccc4ccc1c2c34	Ecoli rRNA inh -19, RAD52 inh 53 | DNA binder FP inactive
CC(=O)Nc1cccc(N/C(N)=N/c2nc(C)cc(C)n2)c1	RAD52 inh 57 (no result: E-sel inducer, RAD54 inh, PglD inh) | DNA binder FP inactive
CCN(CC)CCN(C(=O)c1ccc2ccccc2c1)c1nc2cc3c(cc2s1)OCO3	RAD52 inh 61 | DNA binder FP inactive
Cc1ccccc1NC(=O)Nc1ccc2c(c1)C(=O)N(C)[C@@H]1CC[C@@H](CC(=O)NCC3CC3)O[C@H]1CO2	none
N#Cc1cc2c(nc1SCc1ccccc1)CCCCC2	none (no result: Ecoli rRNA inh, E-sel inducer, RAD52 inh, Xi reactivation)
CN1CCN(C2CCN(c3ccc(Nc4nnc(Cl)c(Nc5ccccc5S(C)(=O)=O)n4)c(OC(CF)CF)c3)CC2)CC1	RAD52 inh 51 | DNA binder FP inactive
CCCNC(=O)[C@@H]1[C@@H](CO)[C@@H]2Cn3c(cccc3=O)[C@@H]2N1CCC(F)(F)F	none
C#CCOCCOCCOCCNc1nc(N2CCN(C(=O)[C@H](CCCCN)n3cc([C@@H](N)[C@H](C)CC)nn3)CC2)nc(N2CCN(C(=O)[C@H](CCCCN)n3cc([C@@H](N)CC(N)=O)nn3)CC2)n1	RAD52 inh 54 | DNA binder FP inactive
C#CCOCCOCCOCCNc1nc(N2CCN(C(=O)[C@H](CCCCN)n3cc(CN)nn3)CC2)nc(N2CCN(C(=O)[C@H](CC(N)=O)n3cc(C(N)[C@H](C)CC)nn3)CC2)n1 (stereo partly specified)	RAD52 inh 64 | DNA binder FP inactive
C#CCOCCOCCOCCNc1nc(N2CCN(C(=O)[C@H](CCCCN)n3cc(CN)nn3)CC2)nc(N2CCN(C(=O)[C@H](CCCN=C(N)N)n3cc(C(N)[C@H](C)CC)nn3)CC2)n1 (stereo partly specified)	RAD52 inh 77 | DNA binder FP inconclusive
C[C@H](CO)N1C[C@H](C)[C@@H](CN(C)C(=O)Nc2ccc(F)cc2)Oc2c(NC(=O)C3CC3)cccc2C1=O	none
CN(C)CCCN(C(=O)c1ccc2c(c1)CCCC2)c1nc2cc3c(cc2s1)OCO3	RAD52 inh 71 (no result: E-sel inducer) | DNA binder FP inactive
CCNC(=O)Nc1ccc2c(c1)C(=O)N(C)[C@H]1CC[C@@H](CC(=O)NC3CCCCC3)O[C@@H]1CO2	none
CC(C)C(=O)NNC(=O)c1csc(CS(=O)(=O)c2ccc(Cl)cc2)n1	none (no result: E-sel inducer, RAD54 inh, PglD inh)
CN(C)CC/C=C1\c2ccccc2Sc2cc(F)c(Cl)cc21	RAD52 inh 63 (no result: RAD54 inh, PglD inh) | DNA binder FP inactive
OCCN1CCN(CCCN2c3ccccc3Sc3ccc(Cl)cc32)CC1	RAD52 inh 102 | DNA binder FP inactive
Cc1ccc2sc(N(CCCN(C)C)C(=O)c3ccc(S(=O)(=O)N(C)C4CCCCC4)cc3)nc2c1C	RAD52 inh 61 (no result: E-sel inducer) | DNA binder FP inactive
Cc1ccc2nc(N(CCCN(C)C)C(=O)c3ccc(S(=O)(=O)N4CCc5ccccc5C4)cc3)sc2c1	RAD52 inh 74 | DNA binder FP inactive
O=C(NCC[C@@H]1CC[C@@H](NS(=O)(=O)c2cccc(F)c2)[C@H](CO)O1)c1cnccn1	none
CN(C)CCCN=c1cc(-c2ccccc2)oc2ccc(Cl)cc12	RAD52 inh 80 (no result: RAD54 inh, PglD inh) | DNA binder FP 28µM
CSc1ccc2c(c1)N(CCC1CCCCN1C)c1ccccc1S2 (stereo unspecified)	RAD52 inh 51 (no result: Ecoli rRNA inh) | DNA binder FP inactive
CC(=O)N1CC2(C1)[C@H](c1ccc(-c3ccc(F)cc3)cc1)[C@H](CO)N2CC1CC1	none (no result: RAD54 inh, PglD inh)
COc1cc(NC(C)CCCN)c2ncccc2c1 (stereo unspecified)	RAD52 inh 84 (no result: Ecoli rRNA inh) | DNA binder FP inactive
CN(C)CCn1cnc2c(c1=N)C(c1ccccc1)c1ccc3ccccc3c1O2 (stereo unspecified)	none | DNA binder FP inactive
C[C@@H]1CN([C@@H](C)CO)C(=O)c2cc(C#CC3(O)CCCC3)cnc2O[C@H]1CN(C)C	none
Cc1ccc(C)c2c1cc(C)c1nnc(SCC(=O)c3cccs3)n12	none (no result: Ecoli rRNA inh, E-sel inducer, RAD54 inh, RAD52 inh, PglD inh)
CCNC(=O)/C(C#N)=C/c1c(N2CCCCCC2)nc2c(C)cccn2c1=O	RAD52 inh 95 | DNA binder FP inactive
COc1ccc2sc(N(CCN(C)C)C(=O)c3ccc4ccccc4c3)nc2c1	RAD52 inh 56 (no result: E-sel inducer) | DNA binder FP inactive
CC[n+]1c(C=C2C=C(C)OC(C)=C2)sc2ccccc21	RAD52 inh 59, Xi reactivation 57 (no result: RAD54 inh, PglD inh) | DNA binder FP inactive
C[C@@H]1CN([C@H](C)CO)C(=O)c2cc(NS(=O)(=O)c3ccc(F)cc3)ccc2O[C@@H]1CN(C)C(=O)NC1CCCCC1	none
CN(C)CCCN1c2ccccc2Sc2ccc(Cl)cc21	RAD52 inh 101 | DNA binder FP inactive
CN(C)CC(=O)Nc1ccc2c(c1)[C@H]1C[C@H](CC(=O)NC3CCCCC3)O[C@@H](CO)[C@H]1O2	none
O=c1oc(-c2ccccc2Br)nc2ccccc12	RAD52 inh 102 | DNA binder FP inactive
O=C(Nc1ccc(F)cc1)N1CCCCN2[C@H](C1)[C@@H](c1ccc(C#CC3CC3)cc1)[C@@H]2CO	none (no result: RAD52 inh)
Cc1[nH]c2c(ccc3cccnc32)c1C	none
COc1ccccc1NC(=S)NC12CN3CN(CN(C3)C1)C2	RAD52 inh 79 (no result: E-sel inducer, RAD54 inh, PglD inh) | DNA binder FP inactive
CCCNC(=O)C[C@H]1C[C@@H]2c3cc(NS(=O)(=O)c4ccc(OC)cc4)ccc3O[C@@H]2[C@H](CO)O1	none (no result: RAD52 inh)
CN(C)CC/C=C1/c2ccc(F)cc2Sc2ccc(Cl)cc21	RAD52 inh 62 | DNA binder FP inactive
CCCNC(=O)C[C@@H]1CC[C@H]2[C@@H](COc3ccc(NC(=O)Nc4ccccc4F)cc3C(=O)N2C)O1	none
CCCCCCCCCCCCCCC(O)C[N+](C)(CCO)CCO (stereo unspecified)	RAD52 inh 85 (no result: RAD54 inh, PglD inh) | DNA binder FP inconclusive
C#CCOCCOCCOCCNc1nc(N2CCN(C(=O)[C@H]([C@@H](C)CC)n3cc([C@@H](N)CO)nn3)CC2)nc(N2CCN(C(=O)[C@H](CCCCN)n3cc([C@@H](N)CC(C)C)nn3)CC2)n1	RAD52 inh 52 (no result: RAD54 inh, PglD inh) | DNA binder FP inactive
CN(C)CCCN(C(=O)c1ccc(C(=O)c2ccccc2)cc1)c1nc2cc3c(cc2s1)OCCO3	RAD52 inh 73 (no result: E-sel inducer) | DNA binder FP inactive
CN(C)CC/C=C1\c2cc(Cl)ccc2Sc2cc(F)c(F)cc21	RAD52 inh 62 (no result: RAD54 inh, PglD inh) | DNA binder FP inactive
